From ChEMBL document CHEMBL4665721, “Mdm2 inhibitors as a platform for the design of P-glycoprotein inhibitors” (Bioorg Med Chem Lett, 2020)
Active and inactive are the calls of the source. The rule behind the calls is not given here.

Assays:
[1] = species on record: Homo sapiens; test: Inhibition of P-gp-mediated Rhodamine-123 efflux in human MCF7 cells assessed as Rhodamine-123 accumulation measured after 40 mins by spectrofluorimetry; format: cell-based
Outline: (§1)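 Cells in DMEM, 96-well plates, grown to 30% confluency, then co-treated with compounds and Rhodamine 123 (1 μM in solution). Even cell distribution checked by imaging. After 40 min, cells were washed and Rhodamine 123 fluorescence read on a plate reader (ex 488 nm, em 515-575 nm). Signal with 0.5 μM tariquidar in each line set to 100%. Triplicate; mean ± SEM.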

[2] = tested on: HCT-116; test: Growth inhibition of human p53 -/- NCI-HCT-116 cells upto 10 uM incubated for 48 hrs; format: functional, cell-based; conditions: dose microM <=10, time 48.0 hrs
Outline: (§2)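 Cells plated in DMEM and grown 48 h in 96-well optical-bottom plates before treatment. Compounds were added as 200X dilutions of DMSO stocks and tested up to 10 μM. After 48 h, wells were washed with PBS and monolayer confluence was scored by brightfield imaging. Untreated cells served as controls. Triplicate; mean ± SEM.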

[3] = species on record: Homo sapiens; test: Inhibition of P-gp-mediated Rhodamine-123 efflux in human p53 -/- HCT-116 assessed as Rhodamine-123 accumulation measured after 40 mins by spectrofluorimetry; outline: as §1
[4] = species on record: Homo sapiens; test: Inhibition of P-gp-mediated Rhodamine-123 efflux in human p53 -/- H1299 cells assessed as Rhodamine-123 accumulation measured after 40 mins by spectrofluorimetry
[5] = tested on: NCI-H1299; test: Growth inhibition of human p53 -/- H1299 cells upto 10 uM incubated for 48 hrs; conditions: dose microM <=10, time 48.0 hrs
[6] = tested on: MCF7; test: Growth inhibition of human MCF7 upto 10 uM incubated for 48 hrs; format: functional, cell-based; conditions: dose microM <=10, time 48.0 hrs; outline: as §2

| SMILES | inhibition [3] | inhibition [1] | inhibition [2] | inhibition [4] | inhibition [5] | inhibition [6] |
| --- | --- | --- | --- | --- | --- | --- |
| CC(C)[C@@H](CS(=O)(=O)C(C)C)N1C(=O)[C@@](C)(CC(=O)O)C[C@H](c2cccc(Cl)c2)[C@H]1c1ccc(Cl)cc1 | inactive | inactive | Active | Active | Active |  |
| COc1ccc(C2=N[C@@H](c3ccc(Cl)cc3)[C@@H](c3ccc(Cl)cc3)N2C(=O)N2CCNC(=O)C2)c(OC(C)C)c1 |  |  |  | Active |  |  |
| COc1cc2c(cc1OC)CN(CCc1ccc(NC(=O)c3cc(OC)c(OC)cc3NC(=O)c3cnc4ccccc4c3)cc1)CC2 |  |  | inactive |  | inactive | inactive |

More lines, main results first:

| inhibition [3] | SMILES | inhibition [1] | inhibition [2] | inhibition [4] | inhibition [5] | inhibition [6] |
| --- | --- | --- | --- | --- | --- | --- |
| Active | O=C(NCc1ccc(F)cc1)c1ccc(/C=C2\C(=O)N(CN3CCN(Cc4cccc(Cl)c4)CC3)c3ccc(Cl)cc32)cc1 | Active |  | Active |  |  |
| Active | N[C@H](C(=O)OCCCOC1(c2ccc(Cl)cc2)c2ccccc2C(=O)N1Cc1ccc(Cl)cc1)c1ccccc1 (stereo not given in full) | Active |  | Active |  |  |
